Active and inactive are the calls of the source. No cut-off for these calls is given here.
What was measured:
[1] = Stability of compound in pH 2 phosphate buffer at room temperature assessed as prodrug remaining after conversion into active drug CH0793076 after 3 hrs; assay type: physicochemical; details: pH 2, 3 h
[2] = Stability of compound in pH 5 phosphate buffer at room temperature assessed as prodrug remaining after conversion into active drug CH0793076 after 3 hrs; assay type: physicochemical; details: pH 5, 3 h
[3] = Stability of compound in pH 7.4 phosphate buffer at room temperature assessed as prodrug remaining after conversion into active drug CH0793076 after 3 hrs; assay type: physicochemical; details: pH 7.4, 3 h
Plasma [4] = assay: Stability in mouse plasma assessed as time required for conversion into active drug CH0793076; assay type: ADME, cell-free
Plasma [5] = assay: Stability in rat plasma assessed as time required for conversion into active drug CH0793076; assay type: ADME, cell-free
Summary of the method: (§1)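 ¹⁴C-labelled prodrug was incubated in plasma of the stated species. Formation of ¹⁴C-labelled active drug was followed over an incubation time course of 0–3 min.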

Plasma [6] = assay: Stability in dog plasma assessed as time required for conversion into active drug CH0793076; assay type: ADME, cell-free, Canis lupus familiaris; summary of the method: as §1
Plasma [7] = assay: Stability in monkey plasma assessed as time required for conversion into active drug CH0793076; assay type: ADME, cell-free, Macaca mulatta; details: rhesus monkey
[8] = Solubility in water; assay type: physicochemical
HCT-116 [9] = assay: Antitumor activity against human BCRP-negative HCT116 cells xenografted in mouse at MTD of 47 mg/kg, iv administered as bolus once per week for 3 weeks; assay type: functional, organism-based; design: dose 47 mg/kg
HCT-116 [10] = assay: Antitumor activity against human BCRP-negative HCT116 cells xenografted in mouse at MTD of 100 mg/kg, iv administered as bolus once per week for 3 weeks; assay type: functional, organism-based; design: dose 100 mg/kg
NCI-H460 [11] = assay: Antitumor activity against human BCRP-positive NCI-H460 cells xenografted in mouse at MTD of 47 mg/kg, iv administered as bolus once per week for 3 weeks; assay type: functional, organism-based; design: dose 47 mg/kg
NCI-H460 [12] = assay: Antitumor activity against human BCRP-positive NCI-H460 cells xenografted in mouse at MTD of 100 mg/kg, iv administered as bolus once per week for 3 weeks; assay type: functional, organism-based; design: dose 100 mg/kg
[13] = Toxicity in mouse administered as bolus iv injection once per week for 3 weeks; assay type: organism-based; details: in vivo

SMILES	Stability [1] [%]	Stability [2] [%]	Stability [3] [%]	also measured
CCCCCN1C=Nc2cccc3nc4c(c1c23)Cn1c-4cc2c(c1=O)COC(=O)[C@@]2(CC)OC(=O)CN(C)C(=O)CN.Cl	100	83	0	Stability (Plasma [4]): < 1 min; Stability (Plasma [5]): < 1 min; Stability (Plasma [6]): < 1 min; Stability (Plasma [7]): < 1 min; solubility [8]: > 10000 µg/mL; Activity (HCT-116 [9]): Active; Activity (HCT-116 [10]): Active; Activity (NCI-H460 [11]): Active; Activity (NCI-H460 [12]): Active; MTD at 504 h [13]: 47 mg/kg
CCCCCN1C=Nc2cccc3nc4c(c1c23)Cn1c-4cc2c(c1=O)COC(=O)[C@@]2(CC)OC(=O)CN(C)C(=O)CNC.Cl	95	83	0	
CCCCCN1C=Nc2cccc3nc4c(c1c23)Cn1c-4cc2c(c1=O)COC(=O)[C@@]2(CC)OC(=O)CNC(=O)CNC.Cl	100	100	73	
CCCCCN1C=Nc2cccc3nc4c(c1c23)Cn1c-4cc2c(c1=O)COC(=O)[C@@]2(CC)OC(=O)OCCS(=O)(=O)CCN.Cl	100	96	4	
CCCCCN1C=Nc2cccc3nc4c(c1c23)Cn1c-4cc2c(c1=O)COC(=O)[C@@]2(CC)OC(=O)CNC(=O)CN.Cl		100	47	
CCCCCN1C=Nc2cccc3nc4c(c1c23)Cn1c-4cc2c(c1=O)COC(=O)[C@@]2(CC)OC(=O)OCCS(=O)(=O)C[C@H](N)C(=O)OCC.Cl	100	68	43	
CCCCCN1C=Nc2cccc3nc4c(c1c23)Cn1c-4cc2c(c1=O)COC(=O)[C@@]2(CC)OC(=O)[C@H](C)N(C)C(=O)CN.Cl	99	47	0	
CCCCCN1C=Nc2cccc3nc4c(c1c23)Cn1c-4cc2c(c1=O)COC(=O)[C@@]2(CC)OC(=O)CN(C)C(=O)C(C)(C)N.Cl	78	0	0	

From ChEMBL document CHEMBL1152911, “Synthesis and biological activities of a pH-dependently activated water-soluble prodrug of a novel hexacyclic camptothecin analog” (Bioorg Med Chem Lett, 2009)
